Experimental findings from ChEMBL document CHEMBL4014285, “Novel, highly potent systemic glucokinase activators for the treatment of Type 2 Diabetes Mellitus” (Bioorg Med Chem Lett, 2017) are described below.

The target of series [1] is T1, Hexokinase-4 (Homo sapiens, UniProt P35557).
T1 sequence (P35557 whole entry): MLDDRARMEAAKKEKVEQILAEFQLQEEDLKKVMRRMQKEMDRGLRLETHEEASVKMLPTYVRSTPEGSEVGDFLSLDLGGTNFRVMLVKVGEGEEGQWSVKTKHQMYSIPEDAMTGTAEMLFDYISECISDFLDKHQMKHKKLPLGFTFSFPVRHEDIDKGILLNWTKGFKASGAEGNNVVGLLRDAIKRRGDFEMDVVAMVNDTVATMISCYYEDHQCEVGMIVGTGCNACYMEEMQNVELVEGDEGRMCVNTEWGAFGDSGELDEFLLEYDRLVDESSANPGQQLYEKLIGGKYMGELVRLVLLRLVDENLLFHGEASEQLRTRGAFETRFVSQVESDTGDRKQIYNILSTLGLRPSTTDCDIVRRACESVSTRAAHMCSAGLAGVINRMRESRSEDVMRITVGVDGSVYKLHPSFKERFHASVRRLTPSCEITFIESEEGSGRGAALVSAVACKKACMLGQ
Put plainly: Activation of recombinant human glucokinase assessed as conversion of D-glucose to D-glucose-6-phosphate in presence of 2.5 mM glucose by G6PDH coupled spectrophotometric assay. In outline:
(§1)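 Recombinant human GK; ATP-dependent D-glucose-6-phosphate formation from D-glucose at 2.5 or 10 mM, read by continuous glucose-6-phosphate dehydrogenase coupled spectrophotometry. Activators titrated at 1% DMSO final, DMSO as control. EC50 = concentration giving half of maximal increase in product formation; maximum activity expressed as percent velocity increase vs DMSO at saturating activator. Single titration.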

For series [2], the target named is T1, Hexokinase-4. Put plainly: Activation of recombinant human glucokinase assessed as conversion of D-glucose to D-glucose-6-phosphate in presence of 10 mM glucose by G6PDH coupled spectrophotometric assay. A digest of the protocol: as §1
The target in series [3] is T2, Hexokinase-4 (Rattus norvegicus, UniProt P17712).
T2 sequence (P17712 whole entry): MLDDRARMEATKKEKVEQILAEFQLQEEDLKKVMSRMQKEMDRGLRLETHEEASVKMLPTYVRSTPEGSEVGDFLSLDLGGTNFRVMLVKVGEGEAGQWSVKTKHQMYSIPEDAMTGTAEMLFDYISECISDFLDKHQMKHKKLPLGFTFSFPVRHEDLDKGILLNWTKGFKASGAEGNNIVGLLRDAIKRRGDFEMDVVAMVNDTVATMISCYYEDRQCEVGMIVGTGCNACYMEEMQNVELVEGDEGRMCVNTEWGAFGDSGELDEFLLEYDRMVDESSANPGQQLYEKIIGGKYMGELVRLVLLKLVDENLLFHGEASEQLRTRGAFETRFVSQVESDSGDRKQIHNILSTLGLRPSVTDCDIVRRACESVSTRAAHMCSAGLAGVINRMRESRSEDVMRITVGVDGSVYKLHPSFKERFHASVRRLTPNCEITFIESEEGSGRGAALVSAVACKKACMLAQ
The series is described as follows: Activation of glucokinase in rat INS-1 cells assessed as increase in D-2-deoxyglucose-6-phosphate level in presence of D-2-deoxyglucose by HILIC LC-MS method. The format is cell-based. A digest of the protocol: (§2)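 GKACA cell assay in rat INS-1 Clone-13 insulinoma cells or freshly isolated primary rat hepatocytes; intracellular D-2-deoxyglucose-6-phosphate formed from exogenous D-2-deoxyglucose quantified by HILIC LC-MS; EC50 from a single titration.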

In series [4] the target is T2, Hexokinase-4. Put plainly: Activation of glucokinase in primary rat hepatocytes assessed as increase in D-2-deoxyglucose-6-phosphate level in presence of D-2-deoxyglucose by HILIC LC-MS method. The format is cell-based. A digest of the protocol:
as §2

The target of series [5] is T3, Hexokinase-4 (Homo sapiens) (UniProt P35557).
T3 sequence (whole entry): T1 sequence (P35557 whole entry)
Put plainly: Activation of recombinant human glucokinase assessed as conversion of D-glucose to D-glucose-6-phosphate in presence of 2.5 mM glucose by G6PDH coupled spectrophotometric assay relative to control. In outline: as §1

For series [6], the target named is T3, Hexokinase-4 (Homo sapiens). The series is described as follows: Activation of recombinant human glucokinase assessed as conversion of D-glucose to D-glucose-6-phosphate in presence of 10 mM glucose by G6PDH coupled spectrophotometric assay relative to control. In outline:
as §1

Series [7] can be described thus: Solubility of the compound at pH 7. As to conditions: buffer. It counts as physicochemical.
The nature of series [8]: Solubility of the compound at pH 2. It counts as physicochemical. The note with it: buffer.
The subject of series [9] is Mus musculus. Put plainly: Antidiabetic activity in HFD-fed C57BL/6 mouse assessed as increase in plasma insulin level at 0.03 to 0.1 mg/kg, po. It counts as functional, organism-based. In outline: (§3)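 C57BL/6 mice fed high fat diet for 3 weeks, baseline blood glucose ~200 mg/dl, dosed orally at 0.01, 0.03 and 0.1 mg/kg. Blood glucose followed from 30 min through 4 h post dose, with blood glucose AUC over the period; plasma insulin also measured.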

The test system of series [10] is Mus musculus. Put plainly: Antidiabetic activity in HFD-fed C57BL/6 mouse assessed as reduction in blood glucose AUC at 0.03 to 0.1 mg/kg, po measured at 4 hrs post dose. It counts as functional, organism-based. A digest of the protocol: as §3
Series [11] concerns Mus musculus. Put plainly: Antidiabetic activity in HFD-fed C57BL/6 mouse assessed as decrease in blood glucose level at 0.03 mg/kg, po measured after 30 mins. It counts as functional, organism-based. In outline: as §3

Structures are written as SMILES. Converted amounts (≈) assume the structure as drawn. The source made the active and inactive calls. The calls are words filed in the database; no cut-off is given here.

For `CN1C(=O)CCC1c1cc2[nH]c(-c3ccc(C(C)(C)O)cn3)cc2cc1Oc1ccc(S(C)(=O)=O)nc1` (stereo in doubt; 4) [listing 1 of 2 here], the EC50 worked out at 4.8 nM at Hexokinase-4 [1], 2.1 nM at Hexokinase-4 [2], 3.9 nM at Hexokinase-4 [3] and 5.2 nM at Hexokinase-4 [4].

`CN1C(=O)CCC1c1cc2[nH]c(-c3ccc(C(C)(C)O)cn3)cc2cc1Oc1ccc(S(C)(=O)=O)nc1` (stereo in doubt; 4) [listing 2 of 2 here]: the results for the %max in series [5] and in [6] were 739% and 173%, respectively.

On to `CN1C(=O)CCC1c1cc2[nH]c(-c3ccc(C(F)(F)F)cn3)cc2cc1Oc1ccc(S(C)(=O)=O)nc1` (stereo in doubt; 5) [listing 1 of 2 here], for which the EC50 was 2.4 nM on Hexokinase-4 [1], below 0.85 nM at Hexokinase-4 [2], 2.5 nM at Hexokinase-4 [3] and 2.7 nM at Hexokinase-4 [4].

In the case of `CN1C(=O)CCC1c1cc2[nH]c(-c3cnccn3)cc2cc1Oc1ccc(S(C)(=O)=O)nc1` (stereo in doubt; 3) [listing 1 of 2 here], the results for the %max in [5] and in series [6] were 713% and 188%, respectively.

For `CN1C(=O)CCC1c1cc2[nH]c(-c3ccc(C(C)(C)O)cn3)cc2cc1Oc1ccc(S(C)(=O)=O)nc1` (stereo in doubt; 4-en) [listing 1 of 2 here], the %max in series [5] came out at 581%; in [6], 132%.

`CN1C(=O)CCC1c1cc2[nH]c(-c3ccc(C(F)(F)F)cn3)cc2cc1Oc1ccc(S(C)(=O)=O)nc1` (single isomer, unassigned; ent-2) [listing 1 of 2 here]: the EC50 was determined as 86 nM at Hexokinase-4 [1], 31 nM at Hexokinase-4 [2], 375 nM at Hexokinase-4 [3] and 199 nM on Hexokinase-4 [4].

For `CN1C(=O)CCC1c1cc2[nH]c(-c3cnccn3)cc2cc1Oc1ccc(S(C)(=O)=O)nc1` (stereo in doubt; 3-en) [listing 1 of 2 here], the %max in series [5] came out at 577%; in series [6], 155%.

On to `CN1C(=O)CCC1c1cc2[nH]c(-c3ccc(C(C)(C)O)cn3)cc2cc1Oc1ccc(S(C)(=O)=O)nc1` (stereo in doubt; 4-en) [listing 2 of 2 here], for which the EC50 on Hexokinase-4 [1] turned out to be 31 nM; on Hexokinase-4 [2] it was 9.8 nM; at Hexokinase-4 [3], 38 nM; at Hexokinase-4 [4] it was 34 nM.

As to `CN1C(=O)CCC1c1cc2[nH]c(-c3ccc(C(F)(F)F)cn3)cc2cc1Oc1ccc(C(=O)O)cc1` (stereo not given), the EC50 on Hexokinase-4 [1] came to 24 nM; at Hexokinase-4 [2] it was 9.6 nM; on Hexokinase-4 [3], 2110 nM; at Hexokinase-4 [4] it was 728 nM. Besides, the figures for the %max in [5] and in series [6] were 683% and 179%, respectively. Also, the solubility in series [7] amounted to 113 µM (≈ 56 µg/mL); in series [8], 5 µM (≈ 2.48 µg/mL).

Turning to `CN1C(=O)CCC1c1cc2[nH]c(-c3ccccn3)cc2cc1Oc1ccc(S(C)(=O)=O)nc1` (stereo in doubt; 1-en) [listing 1 of 2 here], the %max in [5] was 628%; in series [6], 158%.

As for `Cc1cnc(-c2cc3cc(Oc4ccc(S(C)(=O)=O)nc4)c(C4CCC(=O)N4C)cc3[nH]2)s1` (stereo in doubt; 2-en) [listing 1 of 2 here], the concentration for a half-maximal effect (EC50) amounted to 5.5 nM on Hexokinase-4 [1], 1 nM at Hexokinase-4 [2], 37 nM on Hexokinase-4 [3] and 77 nM on Hexokinase-4 [4].

On to `Cc1cnc(-c2cc3cc(Oc4ccc(S(C)(=O)=O)nc4)c(C4CCC(=O)N4C)cc3[nH]2)s1` (single isomer, unassigned) [listing 1 of 2 here], for which the results for the %max in series [5] and in [6] were 620% and 168%, respectively.

Turning to `CN1C(=O)CCC1c1cc2[nH]c(-c3ccc(C(F)(F)F)cn3)cc2cc1Oc1ccc(S(C)(=O)=O)nc1` (stereo in doubt; 5) [listing 2 of 2 here], the %max is 764% in series [5] and 174% in [6].

`Cc1cnc(-c2cc3cc(Oc4ccc(S(C)(=O)=O)nc4)c(C4CCC(=O)N4C)cc3[nH]2)s1` (stereo in doubt; 2-en) [listing 2 of 2 here]: the %max in series [5] amounted to 482%; in series [6], 132%.

On to `CCOC(=O)c1ccc(Oc2cc3cc(-c4ccc(C(F)(F)F)cn4)[nH]c3cc2C2CCC(=O)N2C)cc1` (stereo not given), for which the EC50 amounted to 4.8 nM on Hexokinase-4 [1], 9.2 nM on Hexokinase-4 [2], 22 nM at Hexokinase-4 [3] and 232 nM on Hexokinase-4 [4]. Besides, the %max is 452% in series [5] and 123% in series [6].

As to `CN1C(=O)CCC1c1cc2[nH]c(-c3cnccn3)cc2cc1Oc1ccc(S(C)(=O)=O)nc1` (stereo in doubt; 3-en) [listing 2 of 2 here], the EC50 at Hexokinase-4 [1] worked out at 48 nM; at Hexokinase-4 [2], 18 nM; on Hexokinase-4 [3] it was 247 nM; at Hexokinase-4 [4], 1510 nM.

With `CN1C(=O)CCC1c1cc2[nH]c(-c3ccccn3)cc2cc1Oc1ccc(S(C)(=O)=O)nc1` (single isomer, unassigned; ent-1), the results for the %max in series [5] and in [6] were 784% and 193%, respectively. For the same compound, the outcome in the series on Mus musculus [9], with Mus musculus [10] and with Mus musculus [11] was Active.

For `CCS(=O)(=O)c1ccc(Oc2cc3cc(-c4ccc(C(F)(F)F)cn4)[nH]c3cc2C2CCC(=O)N2C)cc1` (stereo not given), the half-maximal effective concentration (EC50) at Hexokinase-4 [1] is 2 nM; on Hexokinase-4 [2], 1.4 nM; at Hexokinase-4 [3] it was 1.7 nM; at Hexokinase-4 [4], 174 nM. Also, the %max in [5] was 602%; in [6], 158%.

`CN1C(=O)CCC1c1cc2[nH]c(-c3ccc(C(F)(F)F)cn3)cc2cc1Oc1ccc(S(C)(=O)=O)nc1` (single isomer, unassigned; ent-2) [listing 2 of 2 here]: the values for the %max in [5] and in series [6] were 583% and 141%, respectively.

On to `Cc1cnc(-c2cc3cc(Oc4ccc(S(C)(=O)=O)nc4)c(C4CCC(=O)N4C)cc3[nH]2)s1` (single isomer, unassigned) [listing 2 of 2 here], for which the EC50 was 4.5 nM on Hexokinase-4 [1], 3.8 nM at Hexokinase-4 [2], 21 nM on Hexokinase-4 [3] and 16 nM at Hexokinase-4 [4].

For the compound `CN1C(=O)CCC1c1cc2[nH]c(-c3ccccn3)cc2cc1Oc1ccc(S(C)(=O)=O)nc1` (stereo in doubt; 1-en) [listing 2 of 2 here], the EC50 at Hexokinase-4 [1] amounted to 4.2 nM; on Hexokinase-4 [2], 0.8 nM; at Hexokinase-4 [3], 33 nM; at Hexokinase-4 [4] it was 93 nM.

`CN1C(=O)CCC1c1cc2[nH]c(-c3cnccn3)cc2cc1Oc1ccc(S(C)(=O)=O)nc1` (stereo in doubt; 3) [listing 2 of 2 here]: the EC50 on Hexokinase-4 [1] was 4.5 nM; on Hexokinase-4 [2], 4.2 nM; on Hexokinase-4 [3], 7.2 nM; on Hexokinase-4 [4], 23 nM.

As to `COC(=O)c1ccc(-c2cc3cc(Oc4ccc(S(C)(=O)=O)nc4)c(C4CCC(=O)N4C)cc3[nH]2)nc1` (racemic), the EC50 at Hexokinase-4 [1] came to 8.2 nM; at Hexokinase-4 [2], 3.4 nM; at Hexokinase-4 [3], 7.8 nM; at Hexokinase-4 [4], 20 nM. The %max was found to be 739% in series [5] and 184% in [6].
